Here are results for 21 molecules from ChEMBL document CHEMBL1141692, “Benzimidazole-substituted (3-phenoxypropyl)amines as histamine H3 receptor ligands” (Bioorg Med Chem Lett, 2008).

The target of series [1] is T1, Histamine H3 receptor (Homo sapiens, UniProt Q9Y5N1). In words: Displacement of [3H]N-alpha-methylhistamine from human histamine H3 receptor expressed in HEK cells by scintillation counting. It is filed as cell-based, HEK293. The method in brief: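 Membranes (P2 pellet) from rHu H3–HEK cells were incubated in 50 mM Tris–HCl, pH 7.4, with 1 nM [3H]N-α-methylhistamine (82 Ci/mmol). Compounds were tested at half-log steps over a five-log range. Nonspecific binding was defined with 10^-5 M thioperamide. Incubation ran 30 min at 30 °C, then mixtures were filtered on PEI-soaked GF/B filters, washed three times and counted. Ki was taken from nonlinear curve fits.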
(In general: Loss of bound radioactivity is the signal in a displacement assay; it reports binding, not function.)

Series [2] addresses Voltage-gated inwardly rectifying potassium channel KCNH2 (Homo sapiens, UniProt Q12809). Kind of series: Rubidium efflux through human ERG at 5 ug/mL pre-equilibrated for 30 mins by flame atomic absorbance spectroscopy.
The target in series [3] is Histamine H3 receptor (Mus musculus, UniProt P58406). In words: Binding affinity to mouse histamine H3 receptor.
Series [4] concerns the target Cytochrome P450 3A4 (Homo sapiens, UniProt P08684). In words: Inhibition of CYP3A4 in human liver microsomes up to 30 uM by microtiter plate assay. It counts as ADME, Microsome. For orientation: Microsomes from liver hold many membrane-bound enzymes, among them those of drug oxidation.
The target in series [5] is T1, Histamine H3 receptor. In words: Antagonist activity at human histamine H3 receptor expressed in HEK293 cells assessed as reversal of N-alpha-methylhistamine-induced inhibition of forskolin-stimulated cAMP formation. It counts as functional, cell-based.
Series [6] in a line: Cmax (0 to 6 hrs) in rat at 10 mg/kg, po. It counts as ADME, organism-based. Further details: dose 10 mg/kg, route oral; call rule not given here. The note with it: in vivo. The method in brief: (§1)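 Oral dosing in rat at 10 mg/kg in methyl cellulose, n = 2, in a high-throughput PK assay. Plasma was sampled over 0–6 h time points to give AUC and Cmax.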
Series [7] in a line: AUC (0 to 6 hrs) in rat at 10 mg/kg, po. Further details: time < 6 hr, dose 10 mg/kg, route oral. The note with it: plasma. It is filed as ADME, organism-based. In a few lines: as §1
Series [8] addresses Cytochrome P450 2D6 (Homo sapiens, UniProt P10635). In words: Inhibition of CYP2D6 in human liver microsomes up to 30 uM by microtiter plate assay. It is filed as ADME, Microsome.

T1 sequence (Q9Y5N1 whole entry): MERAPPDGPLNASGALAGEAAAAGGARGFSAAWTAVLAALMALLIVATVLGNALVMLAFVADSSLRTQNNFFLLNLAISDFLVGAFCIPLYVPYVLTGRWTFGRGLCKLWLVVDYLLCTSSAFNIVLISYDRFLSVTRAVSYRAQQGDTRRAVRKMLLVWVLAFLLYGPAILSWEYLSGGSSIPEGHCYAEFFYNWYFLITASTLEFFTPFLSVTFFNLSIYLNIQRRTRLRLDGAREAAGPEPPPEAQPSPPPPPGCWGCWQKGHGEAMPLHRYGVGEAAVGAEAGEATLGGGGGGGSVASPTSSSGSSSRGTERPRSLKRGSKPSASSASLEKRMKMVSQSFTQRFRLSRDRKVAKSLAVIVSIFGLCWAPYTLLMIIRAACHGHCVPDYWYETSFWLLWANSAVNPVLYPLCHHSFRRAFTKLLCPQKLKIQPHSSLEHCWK
Voltage-gated inwardly rectifying potassium channel KCNH2, sequence (Q12809 whole entry): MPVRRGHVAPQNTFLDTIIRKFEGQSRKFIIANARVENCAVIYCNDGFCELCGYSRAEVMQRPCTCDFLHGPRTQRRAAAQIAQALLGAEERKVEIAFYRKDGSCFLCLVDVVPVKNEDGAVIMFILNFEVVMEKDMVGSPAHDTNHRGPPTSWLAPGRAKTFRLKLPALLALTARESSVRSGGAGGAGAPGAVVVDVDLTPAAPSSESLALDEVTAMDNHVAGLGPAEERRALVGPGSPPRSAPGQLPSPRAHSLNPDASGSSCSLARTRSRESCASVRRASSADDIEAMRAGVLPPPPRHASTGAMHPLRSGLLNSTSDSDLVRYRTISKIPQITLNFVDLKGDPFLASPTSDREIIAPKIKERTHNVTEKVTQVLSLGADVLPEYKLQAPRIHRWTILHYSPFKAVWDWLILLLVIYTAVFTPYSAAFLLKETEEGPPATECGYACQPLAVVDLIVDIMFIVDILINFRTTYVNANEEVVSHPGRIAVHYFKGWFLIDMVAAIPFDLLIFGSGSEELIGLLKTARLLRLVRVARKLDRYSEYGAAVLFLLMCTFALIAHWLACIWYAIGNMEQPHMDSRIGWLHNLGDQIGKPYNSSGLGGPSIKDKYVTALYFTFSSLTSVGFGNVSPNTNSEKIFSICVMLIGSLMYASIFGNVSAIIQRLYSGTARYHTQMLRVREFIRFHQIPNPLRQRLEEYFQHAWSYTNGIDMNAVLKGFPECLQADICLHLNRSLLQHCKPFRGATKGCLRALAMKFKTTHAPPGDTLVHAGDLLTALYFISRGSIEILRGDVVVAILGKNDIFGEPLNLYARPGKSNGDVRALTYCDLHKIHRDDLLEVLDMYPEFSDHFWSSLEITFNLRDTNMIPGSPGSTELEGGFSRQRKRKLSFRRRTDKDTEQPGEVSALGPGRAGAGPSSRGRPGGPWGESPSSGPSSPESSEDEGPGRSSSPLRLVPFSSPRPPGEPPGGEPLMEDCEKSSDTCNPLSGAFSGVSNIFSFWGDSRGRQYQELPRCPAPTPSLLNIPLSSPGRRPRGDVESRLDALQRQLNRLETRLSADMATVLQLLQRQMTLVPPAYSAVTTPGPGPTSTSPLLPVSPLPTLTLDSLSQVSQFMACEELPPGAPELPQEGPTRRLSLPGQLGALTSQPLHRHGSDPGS
Histamine H3 receptor (Mus musculus, UniProt P58406), sequence (P58406 whole entry): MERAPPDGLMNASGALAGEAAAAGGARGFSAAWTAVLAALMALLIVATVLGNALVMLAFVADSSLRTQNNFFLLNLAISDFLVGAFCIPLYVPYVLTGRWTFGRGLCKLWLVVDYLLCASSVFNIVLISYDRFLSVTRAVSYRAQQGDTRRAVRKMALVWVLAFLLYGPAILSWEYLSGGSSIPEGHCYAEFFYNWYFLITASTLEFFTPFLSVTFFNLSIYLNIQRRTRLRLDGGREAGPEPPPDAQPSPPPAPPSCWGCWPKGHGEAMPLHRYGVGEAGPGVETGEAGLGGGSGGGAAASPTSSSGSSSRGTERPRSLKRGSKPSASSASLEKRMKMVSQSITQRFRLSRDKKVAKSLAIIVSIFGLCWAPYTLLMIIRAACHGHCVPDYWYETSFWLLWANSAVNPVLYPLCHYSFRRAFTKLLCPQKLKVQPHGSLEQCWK
Cytochrome P450 3A4, sequence (P08684 whole entry): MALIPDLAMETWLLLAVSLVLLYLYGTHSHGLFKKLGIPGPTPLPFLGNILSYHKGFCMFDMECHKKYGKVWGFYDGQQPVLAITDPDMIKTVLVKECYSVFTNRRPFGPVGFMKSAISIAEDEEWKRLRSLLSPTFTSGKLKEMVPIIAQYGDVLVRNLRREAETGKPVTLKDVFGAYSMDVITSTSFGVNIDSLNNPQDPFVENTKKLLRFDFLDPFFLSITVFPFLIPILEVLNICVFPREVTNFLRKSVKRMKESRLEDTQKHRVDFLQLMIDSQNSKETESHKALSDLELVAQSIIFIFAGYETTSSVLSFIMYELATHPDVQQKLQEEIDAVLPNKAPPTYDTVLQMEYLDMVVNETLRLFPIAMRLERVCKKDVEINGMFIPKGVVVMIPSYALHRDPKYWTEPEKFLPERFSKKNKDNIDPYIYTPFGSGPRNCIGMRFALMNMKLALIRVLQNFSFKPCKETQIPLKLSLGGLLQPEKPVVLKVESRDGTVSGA
Cytochrome P450 2D6, sequence (P10635 whole entry): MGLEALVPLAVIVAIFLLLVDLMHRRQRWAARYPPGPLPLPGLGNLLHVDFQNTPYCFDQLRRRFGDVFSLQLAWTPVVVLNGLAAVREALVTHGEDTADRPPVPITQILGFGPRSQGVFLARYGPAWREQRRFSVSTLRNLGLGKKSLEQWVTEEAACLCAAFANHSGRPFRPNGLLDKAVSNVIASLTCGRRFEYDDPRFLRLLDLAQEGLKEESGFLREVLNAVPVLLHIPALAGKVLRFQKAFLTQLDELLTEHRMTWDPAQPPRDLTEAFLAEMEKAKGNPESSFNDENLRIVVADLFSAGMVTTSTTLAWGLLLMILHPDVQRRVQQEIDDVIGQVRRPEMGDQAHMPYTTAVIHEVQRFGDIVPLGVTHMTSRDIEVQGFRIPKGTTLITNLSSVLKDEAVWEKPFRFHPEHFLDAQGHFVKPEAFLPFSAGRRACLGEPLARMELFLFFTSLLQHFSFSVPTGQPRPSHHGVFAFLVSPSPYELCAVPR

The Ki is the equilibrium dissociation constant of an inhibitor or competing ligand from its target. Take `CN1CCCN(CCCOc2ccc(-n3c(-c4ccccn4)nc4cc(F)ccc43)cc2)CC1`: affinity in series [1] was put at a Ki of 3.6 nM. Take `Fc1ccc2c(c1)nc(-c1ccccn1)n2-c1ccc(OCCCN2CCOCC2)cc1`: the Rb efflux in series [2] came to 62%. In series [1], this molecule displayed an inhibitory constant (Ki) of 3.4 nM. With `Fc1ccc2c(c1)nc(-c1ccccn1)n2-c1ccc(OCCCN2CCC(Cc3ccccc3)CC2)cc1`, in series [1], the Ki came to 2 nM. Consider `O=c1[nH]c2cc(F)ccc2n1-c1ccc(OCCCN2CCCCC2)cc1`, for which the Ki in series [1] came to 8.7 nM.

With `Fc1ccc2c(c1)nc(-c1ccccn1)n2-c1ccc(OCCCN2CCc3ccccc3C2)cc1`, the Rb efflux in series [2] is 94%. Besides, in series [1], the Ki was determined as 107 nM. Regarding `CNCCCOc1ccc(-n2c(-c3ccccn3)nc3cc(F)ccc32)cc1`, in series [1], the Ki came to 101 nM. The molecule `Fc1ccc2c(c1)[nH]c(=S)n2-c1ccc(OCCCN2CCCCC2)cc1` displayed a Ki in series [1] of 8 nM.

Molecule `Fc1ccc2c(c1)nc(-c1ccccn1)n2-c1ccc(OCCCN2CCCCCC2)cc1` displayed a Ki in series [1] of 5.3 nM. Same read-out and setting: to `C[C@@H]1CC[C@@H](C)N1CCCOc1ccc(-n2c(-c3ccccn3)nc3cc(F)ccc32)cc1` belongs 5.1 nM. For `OC1CCN(CCCOc2ccc(-n3c(-c4ccccn4)nc4cc(F)ccc43)cc2)CC1`, the Rb efflux in series [2] was 16%. In addition, the Ki in series [1] came to 1.8 nM. Take `Fc1ccc2c(c1)nc(-c1ccccn1)n2-c1ccc(OCCCN2CCCC2)cc1`: in series [1], the Ki was determined as 1.2 nM.

`CN1CCN(CCCOc2ccc(-n3c(-c4ccccn4)nc4cc(F)ccc43)cc2)CC1` gave a Ki in series [1] of 13 nM. Turning to `CCSc1nc2cc(F)ccc2n1-c1ccc(OCCCN2CCCCC2)cc1`, affinity in series [1] was put at a Ki of 2.6 nM. The molecule `NC(=O)C1CCCN(CCCOc2ccc(-n3c(-c4ccccn4)nc4cc(F)ccc43)cc2)C1` (stereo not drawn) yielded a Ki in series [1] of 11 nM. `Fc1ccc2c(c1)nc(-c1ccccn1)n2-c1ccc(OCCCN2Cc3cccc4cccc(c34)C2)cc1` displayed a Ki in series [1] of 713 nM. Molecule `NC(=O)C1CCN(CCCOc2ccc(-n3c(-c4ccccn4)nc4cc(F)ccc43)cc2)CC1` displayed a Ki in series [1] of 20 nM. Consider `Fc1ccc2c(c1)nc(-c1ccccn1)n2-c1ccc(OCCCN2CCSC2)cc1`, for which the Rb efflux in series [2] stood at 42%. The molecule further displayed a Ki in series [1] of 20 nM. The molecule `CCOc1nc2cc(F)ccc2n1-c1ccc(OCCCN2CCCCC2)cc1` had a Ki in series [1] of 15 nM.

One may read the Cmax as the peak of the concentration-time curve. The AUC(0-t) is exposure summed from dosing to a finite time, without extrapolation to infinity. Low readings indicate low exposure, high ones high exposure. As for `Fc1ccc2c(c1)nc(-c1ccccn1)n2-c1ccc(OCCCN2CCCCC2)cc1`, the Ki amounted to 1.8 nM in series [3], 1.2 nM in series [1] and 0.1 nM in series [5]. For the same molecule, the Rb efflux in series [2] was 70%. For the same molecule, the Activity entry in series [4] and in series [8] was “Not Active” throughout. The molecule further showed a Cmax in series [6] of 0.393 µg/mL. Also, the AUC(0-t) at 6 h in series [7] turned out to be 2.03 µg·h/mL. Consider `CC1CC(C)CN(CCCOc2ccc(-n3c(-c4ccccn4)nc4cc(F)ccc43)cc2)C1` (stereo not drawn), for which the Ki in series [1] was 11 nM. `COC(=O)C1CCN(CCCOc2ccc(-n3c(-c4ccccn4)nc4cc(F)ccc43)cc2)CC1` returned a Rb efflux in series [2] of 49%. Affinity in series [1] was put at a Ki of 16 nM.
